Measurements: paper PMC5909815 (Nature chemical biology, 2017)

Experiments:
H1155 cells [1] = experiment: cell viability, combination of inhibitors with paclitaxel; assay type: cell-based
[2] = tested on: multiple cell lines (H650, H1155, H23); experiment: relative cell counts after treatment with selective inhibitors; assay type: cell-based; settings: 72 h
Method in brief: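 Cells were treated 72 h with test inhibitors at 1.5 μM (20 μM for FMK and SL0101), diluted from 10 mM DMSO stocks in complete RPMI. Viable cells were counted in triplicate by trypan blue exclusion on a hemocytometer. Data are biological triplicates each in technical triplicate, reported as median ± SD relative counts.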

ALK = ALK (Homo sapiens, UniProt Q9UM73); experiment: in vitro kinase assay; assay type: biochemical
Method in brief: (§1)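 Biochemical kinase IC50s were determined by two contract providers. One used a 10-dose 3-fold serial dilution from 20 μM and the other a 9-dose 3-fold dilution from 20 μM, each in technical duplicate. Reported values are the mean of the combined datasets.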

EML4-ALK = EML4-ALK (Homo sapiens, UniProt Q9HC35+Q9UM73); experiment: c-ceritinib pulldown; assay type: binding; settings: immobilized compound, cell lysate
H460 cells [3] = experiment: cell viability, combination with paclitaxel; assay type: cell-based
[4] = patient plasma; cited from earlier work
[5] = tested on: ERK phosphorylation in H23 cells; experiment: Western blot, ERK phosphorylation; assay type: cell-based; settings: 3 h
Method in brief: (§2)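 H23 cells were treated for 3 h with test compounds: FMK at 20 μM, OSI-906 and PF-573228 at 1.5 μM. Target phosphorylation and downstream signals were read by western blot with HRP-conjugated secondary antibodies; n = 3.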

H460 cells [6] = experiment: clonogenic assay, combination with paclitaxel; assay type: cell-based; settings: 7 days
mTOR = mTOR (Homo sapiens, UniProt P42345); experiment: in vitro kinase assay; assay type: biochemical; settings: at 1.5 μM
[7] = tested on: autophosphorylation of FAK1 in H23 cells; experiment: Western blot, FAK1 autophosphorylation; assay type: cell-based; settings: 3 h
Method in brief: as §2

AMPKα1 = AMPKα1 (Homo sapiens, UniProt Q13131); experiment: in vitro kinase assay; assay type: biochemical
Method in brief: as §1

FER = FER (Homo sapiens, UniProt P16591); experiment: in vitro kinase assay; assay type: biochemical
[8] = tested on: PDX tumor models with high pFAK1 staining (PDX1, PDX2, PDX3); experiment: ex vivo soft-agar 3D clonogenic assay, combination with paclitaxel; assay type: cell-based; settings: particularly at low drug concentrations
FAK1 and RSK1/2 = experiment: c-ceritinib pulldown competition with free ceritinib; assay type: binding; settings: 20 μM unmodified ceritinib, H650 cell lysate
[9] = tested on: AKT phosphorylation in H23 cells; experiment: Western blot, AKT phosphorylation; assay type: cell-based; settings: 3 h
Method in brief: as §2

ERK1/2 = experiment: in vitro kinase assay; assay type: biochemical; settings: at 1.5 μM
[10] = biological target: RSK1/2 C-terminal kinase domain (CTKD); experiment: cross-competition pulldown with NTKD or CTKD inhibitors; assay type: binding; settings: H650 lysate ± 20 μM BI-D1870 or FMK
[11] = tested on: NRAS-mutant H1299 LCLC cells; experiment: cell viability, combination with paclitaxel; assay type: cell-based
[12] = tested on: RSK1/2 S380/S386 autophosphorylation in H23 cells; experiment: Western blot, RSK1/2 autophosphorylation; assay type: cell-based; settings: 3 h
Method in brief: as §2

[13] = tested on: phosphorylation of YB1 at S102; experiment: Immunoblot, YB1 phosphorylation; assay type: cell-based; settings: 3 h treatment
Method in brief: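 YB1 phosphorylation was read by immunoblot after 3 h treatment: FMK 20 μM, OSI-906 1.5 μM, PF-573228 1.5 μM. Lysis was in NP40/Tris pH 7.5/glycerol/MgCl₂/NaCl buffer with phosphatase and protease inhibitors. Detection used HRP-conjugated anti-rabbit or anti-mouse secondaries.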

H650 and H1155 cells = experiment: cell viability, combination with paclitaxel; assay type: cell-based; settings: 72 h
Method in brief: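 Cells were plated at 1000 cells/well in 384-well format and dosed 24 h later with test compound alone or with the partner agent, each diluted in culture medium. After 72 h, viability was read by CellTiter-Glo luminescence (n = 3). Dose-response curves were fitted, and combination effects were scored by the Bliss model or by the Chou-Talalay combination index.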

NSCLC cells = experiment: cell cycle analysis by flow cytometry; assay type: cell-based
Method in brief: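 Cell cycle: after incubation, cells were harvested, fixed in 70% cold ethanol and held at −20°C. They were then washed in PBS and stained with 1 μg/mL DAPI in 0.1% Triton X-100/PBS. DNA content was measured by flow cytometry and cell-cycle phases were modelled from the histograms.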

H1155 cells [14] = experiment: apoptosis by cleaved caspase 3/7 and PARP1; assay type: cell-based; settings: for apoptosis, single drug: single drug treatment
[15] = tested on: phosphorylation of RPS6 at S235/236; experiment: Immunoblot, RPS6 phosphorylation; assay type: cell-based
[16] = tested on: NSCLC cell lines (KRAS-mutant H650, H1155 and H23 cells); experiment: phenotypic drug screen, cell viability; assay type: cell-based; settings: 72 h, 2.5 μM; ALK-negative lines
Method in brief: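 Phenotypic screen: 240 compounds were tested across 20 NSCLC cell lines, seeded 1000 cells/well in 384-well plates and treated 24 h later. Compounds were diluted from 10 mM DMSO stocks in complete RPMI to final 0.5 μM and 2.5 μM for 72 h in biological duplicate. Viability was read by CellTiter-Glo luminescence and profiles were grouped by unsupervised hierarchical clustering.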

[17] = tested on: ALK-negative NSCLC cell lines (most sensitive cells); experiment: CellTiter-Glo cell viability, dose-response curves; assay type: cell-based

ALK, sequence (Q9UM73 19-1620): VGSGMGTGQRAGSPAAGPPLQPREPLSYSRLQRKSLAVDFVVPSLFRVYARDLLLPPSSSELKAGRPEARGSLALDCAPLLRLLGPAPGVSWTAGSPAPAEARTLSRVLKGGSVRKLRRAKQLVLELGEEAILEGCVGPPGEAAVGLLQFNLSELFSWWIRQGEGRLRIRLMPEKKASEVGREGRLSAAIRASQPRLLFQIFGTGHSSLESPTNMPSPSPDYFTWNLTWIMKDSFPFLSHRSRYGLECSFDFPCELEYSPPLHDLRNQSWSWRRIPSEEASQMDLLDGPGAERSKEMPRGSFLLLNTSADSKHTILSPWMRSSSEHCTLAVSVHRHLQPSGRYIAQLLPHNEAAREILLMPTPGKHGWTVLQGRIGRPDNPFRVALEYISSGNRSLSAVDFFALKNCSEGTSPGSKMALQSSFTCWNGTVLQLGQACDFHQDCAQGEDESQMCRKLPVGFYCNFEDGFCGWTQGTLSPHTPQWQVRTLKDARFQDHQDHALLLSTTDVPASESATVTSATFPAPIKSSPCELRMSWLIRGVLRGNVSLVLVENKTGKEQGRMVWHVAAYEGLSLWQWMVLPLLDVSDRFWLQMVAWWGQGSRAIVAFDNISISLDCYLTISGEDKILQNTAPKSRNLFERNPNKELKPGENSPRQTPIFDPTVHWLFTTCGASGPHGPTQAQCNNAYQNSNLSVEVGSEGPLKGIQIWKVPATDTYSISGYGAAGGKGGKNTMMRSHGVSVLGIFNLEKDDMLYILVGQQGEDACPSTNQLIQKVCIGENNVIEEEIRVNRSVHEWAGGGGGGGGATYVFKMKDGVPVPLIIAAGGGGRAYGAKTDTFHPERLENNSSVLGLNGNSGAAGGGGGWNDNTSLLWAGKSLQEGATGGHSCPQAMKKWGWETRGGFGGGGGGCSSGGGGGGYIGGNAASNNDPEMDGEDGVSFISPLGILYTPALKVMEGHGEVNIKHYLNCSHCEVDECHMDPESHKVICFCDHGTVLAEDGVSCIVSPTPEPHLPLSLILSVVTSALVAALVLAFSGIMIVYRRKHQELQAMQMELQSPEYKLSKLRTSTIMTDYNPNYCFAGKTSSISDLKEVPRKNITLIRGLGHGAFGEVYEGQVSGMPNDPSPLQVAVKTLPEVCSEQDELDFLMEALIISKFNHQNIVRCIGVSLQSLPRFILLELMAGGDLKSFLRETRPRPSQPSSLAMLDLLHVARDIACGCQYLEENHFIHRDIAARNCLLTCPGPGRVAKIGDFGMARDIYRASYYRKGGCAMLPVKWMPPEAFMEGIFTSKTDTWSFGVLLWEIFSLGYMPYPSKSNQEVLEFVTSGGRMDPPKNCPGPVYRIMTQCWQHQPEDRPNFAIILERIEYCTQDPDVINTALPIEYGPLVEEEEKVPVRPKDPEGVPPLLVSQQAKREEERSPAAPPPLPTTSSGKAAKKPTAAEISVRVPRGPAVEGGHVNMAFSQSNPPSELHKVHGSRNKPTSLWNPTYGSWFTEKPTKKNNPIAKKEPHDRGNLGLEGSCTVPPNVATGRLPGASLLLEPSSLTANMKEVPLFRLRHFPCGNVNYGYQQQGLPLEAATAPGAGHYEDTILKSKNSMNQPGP
FER, sequence (P16591 whole entry): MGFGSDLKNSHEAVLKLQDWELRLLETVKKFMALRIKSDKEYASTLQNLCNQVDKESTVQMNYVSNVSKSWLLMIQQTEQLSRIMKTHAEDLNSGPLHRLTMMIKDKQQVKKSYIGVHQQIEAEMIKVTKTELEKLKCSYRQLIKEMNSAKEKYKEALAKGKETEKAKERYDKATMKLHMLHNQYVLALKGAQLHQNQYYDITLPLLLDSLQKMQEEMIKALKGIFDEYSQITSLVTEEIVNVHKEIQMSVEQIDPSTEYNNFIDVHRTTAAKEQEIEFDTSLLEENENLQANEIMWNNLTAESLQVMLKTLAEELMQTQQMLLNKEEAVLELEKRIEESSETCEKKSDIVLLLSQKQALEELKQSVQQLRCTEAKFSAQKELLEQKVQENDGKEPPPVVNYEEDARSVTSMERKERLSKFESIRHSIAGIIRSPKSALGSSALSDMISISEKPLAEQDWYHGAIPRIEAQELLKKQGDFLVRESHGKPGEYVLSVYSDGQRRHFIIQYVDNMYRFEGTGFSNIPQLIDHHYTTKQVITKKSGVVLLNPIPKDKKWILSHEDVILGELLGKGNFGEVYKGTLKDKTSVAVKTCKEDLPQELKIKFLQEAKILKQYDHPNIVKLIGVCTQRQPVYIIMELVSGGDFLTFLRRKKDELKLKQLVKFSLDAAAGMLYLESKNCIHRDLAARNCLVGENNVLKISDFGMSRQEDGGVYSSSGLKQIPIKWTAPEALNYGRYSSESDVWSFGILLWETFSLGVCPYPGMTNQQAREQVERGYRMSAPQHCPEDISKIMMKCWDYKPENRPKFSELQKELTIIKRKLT
AMPKα1, sequence (Q13131 whole entry): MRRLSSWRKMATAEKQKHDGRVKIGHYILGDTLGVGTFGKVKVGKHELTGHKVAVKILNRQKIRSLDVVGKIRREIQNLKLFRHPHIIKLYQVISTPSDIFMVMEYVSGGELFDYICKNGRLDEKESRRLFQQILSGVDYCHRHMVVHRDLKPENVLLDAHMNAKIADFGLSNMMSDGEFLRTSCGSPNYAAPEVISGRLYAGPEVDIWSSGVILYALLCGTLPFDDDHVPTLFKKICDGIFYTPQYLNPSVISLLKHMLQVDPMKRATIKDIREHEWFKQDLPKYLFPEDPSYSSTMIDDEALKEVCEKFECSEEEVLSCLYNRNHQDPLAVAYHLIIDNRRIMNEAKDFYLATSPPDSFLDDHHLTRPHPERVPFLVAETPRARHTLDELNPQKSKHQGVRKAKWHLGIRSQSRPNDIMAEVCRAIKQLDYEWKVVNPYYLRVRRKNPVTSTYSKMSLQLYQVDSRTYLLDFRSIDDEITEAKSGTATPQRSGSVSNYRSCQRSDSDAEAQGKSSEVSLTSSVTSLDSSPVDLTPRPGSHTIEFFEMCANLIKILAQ
AMPKα1, sequence (Q9Y478 whole entry partner): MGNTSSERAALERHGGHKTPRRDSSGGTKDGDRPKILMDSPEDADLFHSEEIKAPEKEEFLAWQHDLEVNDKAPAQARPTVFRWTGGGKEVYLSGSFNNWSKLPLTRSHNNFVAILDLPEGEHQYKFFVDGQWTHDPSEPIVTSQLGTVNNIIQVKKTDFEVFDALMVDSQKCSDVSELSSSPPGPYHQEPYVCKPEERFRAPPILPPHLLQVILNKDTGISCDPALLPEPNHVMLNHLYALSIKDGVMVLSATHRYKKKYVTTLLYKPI
AMPKα1, sequence (P54619 whole entry partner): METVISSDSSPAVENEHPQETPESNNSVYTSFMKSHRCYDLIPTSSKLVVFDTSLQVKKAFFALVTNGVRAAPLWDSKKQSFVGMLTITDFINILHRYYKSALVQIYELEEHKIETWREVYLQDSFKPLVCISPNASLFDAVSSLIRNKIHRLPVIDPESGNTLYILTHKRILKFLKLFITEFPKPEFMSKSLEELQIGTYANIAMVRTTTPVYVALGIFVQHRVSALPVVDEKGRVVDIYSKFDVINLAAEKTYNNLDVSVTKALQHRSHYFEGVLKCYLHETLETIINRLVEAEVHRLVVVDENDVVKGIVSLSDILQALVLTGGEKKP

## CNC(=O)c1ccccc1Nc1nc(Nc2ccc3c(c2OC)CCC[C@H](N2CCN(CCO)CC2)C3)ncc1Cl [CEP-37440]
H1155 cells [1]
  synergy with paclitaxel: strongly synergized

## Cc1ccc(-c2c(C(=O)CF)n(CCCO)c3ncnc(N)c23)cc1 [FMK]
[2]; 20 μM
  effect on viability, single agent: little effect

## C[C@]1(O)C[C@@H](c2nc(-c3ccc4ccc(-c5ccccc5)nc4c3)c3c(N)nccn32)C1 [OSI-906]
[2]; 1.5 μM
  effect on viability, single agent: little effect

## CS(=O)(=O)c1cccc(CNc2nc(Nc3ccc4c(c3)CCC(=O)N4)ncc2C(F)(F)F)c1 [PF-573228]
[2]; 1.5 μM
  effect on viability, single agent: little effect

## CC(=O)O[C@@H]1[C@@H](OC(C)=O)[C@@H](O)[C@H](Oc2c(-c3ccc(O)cc3)oc3cc(O)cc(O)c3c2=O)O[C@H]1C [SL0101]
[2]; 20 μM
  effect on viability, single agent: little effect

## Cc1cc(Nc2ncc(Cl)c(Nc3ccccc3S(=O)(=O)C(C)C)n2)c(OC(C)C)cc1C1CCN(CCCN)CC1 [c-ceritinib]
ALK
  ALK inhibition: Activity was confirmed
EML4-ALK
  binding of EML4-ALK: ability to bind

## Cc1cc(Nc2ncc(Cl)c(Nc3ccccc3S(=O)(=O)C(C)C)n2)c(OC(C)C)cc1C1CCNCC1 [ceritinib, 5-Chloro-N2-(2-isopropoxy-5-methyl-4-(piperidin-4-yl)phenyl)-N4-(2-(isopropylsulfonyl)phenyl)pyrimidine-2,4-diamine]
H460 cells [3]
  synergy, CI values: highly synergistic
[4]
  clinical plasma concentrations: 1.4 to 2.3 µM
[5]
  effect on ERK phosphorylation: only minor effects
H460 cells [6]
  combination effect, clonogenic assay: pronounced combination effects
mTOR
  inhibition: not significantly inhibited
[7]
  effect on autophosphorylation of FAK1: reduced
AMPKα1
  IC50: 2500 nM
FER
  IC50: 5 nM
[8]
  synergy (Bliss), 3D ex vivo culture: pronounced synergy
FAK1 and RSK1/2
  competition from the affinity matrix: competed away
[9]
  effect on AKT phosphorylation: reduced
ERK1/2
  inhibition: not significantly inhibited
[10]
  kinase domain bound: binds to the CTKD
[11]
  response to combination: strong response
[12]
  effect on RSK1/2 S380/S386 autophosphorylation: inhibited
[13]
  effect on YB1 S102 phosphorylation: inhibited
H650 and H1155 cells
  synergy, Bliss model of independence: substantial synergy
NSCLC cells
  cell cycle effect: G1 cell cycle arrest
H1155 cells [14]; ceritinib combined with paclitaxel
  apoptosis, combination: significant increase in apoptosis
H1155 cells [14]
  apoptosis, single drug: no effect
[15]
  effect on RPS6 S235/236 phosphorylation: inhibited
[16]
  activity in viability screen: specific ALK-independent activity
H1155 cells [1]
  synergy with paclitaxel: pronounced synergy
[17]; 72 h, read-out: IC50, inhibition of viability
  IC50: 1000 to 2000 nM
[17]; read-out: Emax, viability
  viability at 4 µM: 0%

## c1cc(-c2cnn3cc(-c4ccc(OCCN5CCCCC5)cc4)cnc23)ccn1 [compound C]
H1155 cells [1]
  synergy with paclitaxel: did not synergize

## CC(=O)O[C@H]1C(=O)[C@@]2(C)[C@H]([C@H](OC(=O)c3ccccc3)[C@]3(O)C[C@H](OC(=O)[C@H](O)[C@@H](NC(=O)c4ccccc4)c4ccccc4)C(C)=C1C3(C)C)[C@]1(OC(C)=O)CO[C@@H]1C[C@@H]2O [paclitaxel]
H1155 cells [14]
  apoptosis, single drug: no effect

## CN(C)C(=O)c1cc2cnc(Nc3ccc(N4CCNCC4)cn3)nc2n1C1CCCC1 [ribociclib]
H1155 cells [1]
  synergy with paclitaxel: did not exhibit synergy
